Reference: the EternaBench riboswitch data

System: MS2 coat protein
Experiment: apparent Kd, MS2 coat protein; higher = weaker binding; RNA-MaP array; FMN 200 µM where present
Procedure, shortened: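 In 100 mM Tris-HCl pH 7.5, 80 mM KCl, 4 mM MgCl2, BSA, DTT, yeast tRNA and Tween-20, SNAP-549-labelled MS2 coat protein was titrated from 0.7 or 1.5 nM, doubling to 3 µM, over designs transcribed by stalled E. coli RNA polymerase on Illumina sequencing-chip clusters. This was done first without ligand, then with ligand held constant. After green signal was normalised to red-channel RNA signal and control-cluster median Fmax, the apparent Kd was taken as the median of filtered per-cluster binding-curve fits.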

[1] = designed as: ON switch for flavin mononucleotide, no ligand
[2] = ligand present: flavin mononucleotide, designed as: ON switch for flavin mononucleotide
[3] = designed as: OFF switch for flavin mononucleotide, no ligand
[4] = ligand present: flavin mononucleotide, designed as: OFF switch for flavin mononucleotide

Sequence | apparent Kd [1] [nM] | apparent Kd [2] [nM] | apparent Kd [3] [nM] | apparent Kd [4] [nM]
ACAUACUUUCGAGGAUAUCGGUGAUAAUUUUUACGAGAAGGCGAUAAAAGAUAUAAUCUUAUAGACAUGAGGAUCACCCAUGUA | 30.5 | 26.4 |  | 
AUCGUGUUAGGAUAUACACGACGCUGGGUAGCUAGCGGAGGGUAGAAGGGACAUGAGGAUCACCCAUGUUCGGG |  |  | 157 | 282
GCGACGGCGAAAGGAUAUCAAAAUCAACAGUGUUGAGAAGGUUCUCCGAGGGUCGCACAUGAGGAUCACCCAUGUCGCGAAUCU | 13.1 | 10.3 |  | 
UUAAAUCAUGUAGGAUAUGCAUGGCGAAGCUACGCAGAAGGACAUGAGGAUCACCCAUGUUAAAGCUUCCGAGUUCGGAGGCAA |  |  | 114 | 266
AUGCUUCACACAGGAUAUUACAACAUGAGGAUCACCCAUGUACAUGACAUGACGAUCACGCAUGUUAAGAAGGGUGUGAAGCAU |  |  | 587 | 449
AGAUAGCGAAUAGUAAUAAAAGUACAGGAUAUGUUACAUGAGGAUCACCCAUGUAUUGGGUAAGAACAGAAGGGUACGCUAGAG |  |  | 144 | 123
UGUUGUUCAGGAUAUGAUGUGUUAUACAUGAGGAUCACCCAUGUGGGUCCUGAUUUGGCGUCAGAAGGGAAUGUUG |  |  | 116 | 200
GCACUGACAGGAUAUACAUGAGGAUCACCCAUGUGACCCUUACAGUACUCGCGUACUGGUAGAAGGGUCUGUGC |  |  |  | 140
AAAUUUAACGAAGGAUAUGGUUACAUGAGGAUCACCCAUGUGUGCCUUGUGAUUUUGUUUAAGUUCCAGAAGGUCGUAUACAUA |  |  | 26.4 | 168
AAGUAGAACGUAGGAUAUCAAUGAGGAUCACCCUGAGAAGGACGUGAGGACAUGAGGAUCACCCAUGUGGAUCACCCAUGUCAU |  |  | 157 | 132
UCCUUAGCGGUCAGGAUAUACACCCGUUACUCCUUGUAGAAGGGACAUGAGGAUCACCCAUGUACAGUACAUCU |  |  | 22.9 | 21
AAGAUACUUACAGGAUAUAGGGCAUAGGGUGCCCUAGAAGGGUGAACAUGAGGAUCACCCAUGUAUGUAUCAGAUUAGAAGGCA | 53.3 | 41.8 |  | 
AUGCCCGGAGGAUAUACACUAAAAGUCCGGUGCUAGGGUAGACAUGAGGAUCACCCAUGUAGAAGGCCGAGGCA |  |  | 53.2 | 101
GACUUGUUAGGAUAUCUUACAUUUGCAUCAUAGUAACCUUUGGAGAAGGGACAUGAGGAUCACCCAUGUUUGGA |  |  | 40.1 | 36.6
ACUGUCGCGUGAGGAUAUGGUCUGCAGUGCUGACCAGAAGGCAUGUCGAUAGACAUGAGGAUCACCCAUGUGGUUAGGGCGGCU | 619 | 298 |  | 
GGCGGACGAAACAUGAGGAUCACCCAUGUGUUAUAAUUAAUAUAGGAUAUGUUUAUACUUUUUGGGCAGAAGGAUGAUAAUGCC | 18.5 | 16.2 |  | 
GGGUACAUCGGAGGAUAUCAUGUAGAUACAUGAGGAUCACCCAUGUCGUACGAGAGUACGGAGAUUGAGAAGGCCGAUGUACCG | 31 | 14.7 |  | 
CCACGUCACAUAUACAUGAGGAUCACCCAUGUCAAAAGACAUGAGGAUAUGGAUCCUAAUUGGAUCCAGAAGGCAUGGACGUGG | 757 | 50.8 |  | 
CGCUAUGACAUAGGAUAUUGGUACAUGAGGAUCACCCAUGUCAACCUUUAAGCAAAAUUUGUUGACAAGAAGGAUGUGGUAGCG | 11 | 7.71 |  | 
CUUUUGUGAGGAUAUCAGUAGUAUAAAAAUAAAAUUACUACUGAGAAGGCACAUGAGGAUCACCCAUGUUCCUC |  |  | 39 | 226
UCUCGUUUCGCAGGAUAUGCUGGUCGGUCAUAAACCGGCCACAUGAGGAUCACCCAUGUGCCACAGCAGAAGGGUGACACUAGA | 543 | 59 |  | 
UAAUAGUAUGUUAGGAUAUGCUGGUCCUUGGAUCAGCAGAAGGAACAUGAGGAUCACCCAUGUAGACUAUUUUA |  |  | 15.5 | 30
UUUCCGCAAGGAUAUACGGGCUGUGCUUUUCAUUUCUUACAACAUGAGGAUCACCCAUGUAGAAGGUGCUUCUU |  |  | 208 | 217
CUUUCGUUAGCAGGAUAUGGACAGGCCUGUCCGUCUUGAGUCAGUAACAUGAGGAUCACCCAUGUCCAGAAGGGCUCGAAGGGA |  |  | 17.7 | 32.4

Sequence | apparent Kd [1] [nM] | apparent Kd [2] [nM] | apparent Kd [3] [nM] | apparent Kd [4] [nM]
ACAUUGUUACAGGAUAUCGUUGGUUUUAUCCUGCGAGAAGGGUAUACAUGAGGAUCACCCAUGUUAUCCUCAUU |  |  | 18.7 | 21.8
AAAGACAGACAUGAGGAUCACCCAUGUUAUGAAGAUACUGGGAGAAGGGCGAUUGCAAAGCAAUCGCAGGAUAUUCGUAUUGUC | 92.2 | 15.6 |  | 
UCACGGGAUUGAGGAUAUAUAUUUAUUAUUUUAAUAGAAGGCAAAGAGUUAGUUUUUUCACUAUACAUGAGGAUCACCCAUGUU |  |  | 33.4 | 30.5
AGGGAGUGAGGAUAUGCUGCUCGUCACUUGCGUGAUGAGUAGCAGAAGGUACAUGAGGAUCACCCAUGUAAAAA |  |  | 28.4 | 19
GGUACUCAAAGAGUACCAAUACGAACAUGAGGAUCACCCAUGUAGGAUAUAAAACCGCCGGAGUAUUAGAAGGACAUGUGCCUA |  |  | 11.5 | 10.5
CUUUAGUGAGGAUAUGUGGCUUCGAUCGUGAGAUCGAGGCUACAGAAGGCACAUGAGGAUCACCCAUGUUUCUU |  |  | 17.2 | 81
AGAUACAGGCAGAAGGGUUGGUAAGUUGGGUCAACAGGAUAUGCCUCUGUGACAUGAGGAUCACCCAUGUUACCAAACAGUCUU | 583 | 49.5 |  | 
AGAUCUACAGGAUAUACAUGAAAGAUCAUCAUGACCCUUCAACAUGAGGAUCACCCAUGUAGAAGGGUAGAUCA |  |  | 27.7 | 13.5
GGAUGACAAAGUCAUCCUAUUCGAACAUGAGGAUCACCCAUGUAGGAUAUGGUACUCAAAGAGUACCAGAAGGACAUGUGCUUU |  |  | 36.2 | 127
AGUAGAUCAGGAUAUACGUGAAAGGUCAAAGUGUCCCUACUACAUGAGGAUCACCCAUGUAGAAGGGAUCUACA |  |  | 13.4 | 14.6
GGACGUCAGAUUAACAUGAGGAUCACCCAUGUCUUUUGACAUGAGGAUAUGGAAGGUAAUUCCUUCCAGAAGGCAUGGACGUCC | 1020 | 114 |  | 
UAAAUUUUAUGAUAUUAUGACAUUAGAAGGCUAUACAUGUUGAUACAUGAGGAUCACCCAUGUAUAGAGGAUAUAGACAAUUAU |  |  | 44.1 | 100
UCAGGCUUCGAGAAGGACAUGAGGAUCACCCAUGUGCGUGUAAAACAGCCAAAAGGCUGCAUCAUGUAGGAUAUCGGAGUCUGC |  |  | 279 | 192
ACCUCACAUGAGGAUCACCCAUGUCAGGAUAUACAAACCGUGAUAAGACACGGUCGUAGUAGAAGGGACUAUGG |  |  | 69.5 | 24.9
CACCGUUAGUGAGGAUAUCUUACAUGAGGAUCACCCAUGUAAUAAAUGAGAAUUUCGGAUGUAUUAGAGAAGGCACAAAUCGGC |  |  | 25.1 | 24.3
GUAGCUACAUGAGGAUCACCCAUGUAGGAUAUCGCUAUUGUAAUCAUGAAACAUGAUUACAAUAGCGAGAAGGACAUGUGCUAC |  |  | 20.9 | 25.2
GGCGGCGGACAAGGAUAUAAGACGCGGACCAAAUUAGAAGGUGUCAUCUGGCAAUGCGAAAGCAGACAUGAGGAUCACCCAUGU | 78.9 | 72.7 |  | 
GAUGGAAUAGUCAGGAUAUAAACGUCAGGAUAUGUUUAGAAGGGACAUGAGGAUCACCCAUGUUAAGAUAUGGU |  |  | 29.9 | 87.6
GCUGCGCGAGGAUAUGCGGUUCGCGCUGUGGCCCGUGGCGCACAUGAGGAUCACCCAUGUAGAAGGCGUGCGGG |  |  | 12.2 | 13.1
UUGGACGUCGUAGGAUAUGUAAGAUAUUCCUACAUGAGGAUCACCCAUGUUGACAUGGAAGAAGGACAGAAGGACGAUGUCCAU | 6.47 | 4.87 |  | 
CUUAGUAUCUAGGAUAUCUAGUACAUAGUAUCUAGAGAAGGAGAUACAUGAGGAUCACCCAUGUUCUGUGAUCU |  |  | 272 | 40.4
GGAGCAAGUGUCAGGAUAUCGUGGUCGAUAGAUCACGAGAAGGGACAUGAGGAUCACCCAUGUGUCCUAGCUCC |  |  | 262 | 484
UAAUAAUAAUAAUAGCAGAAUUACAUGAGGAUCACCCAUGUAUAGGAUAUCGUCAGGAAUACUGACGAGAAGGAUACAUACUGC |  |  | 17.8 | 25.6
ACAAGAUCAGGAUAUACAUGAGGAUCACCCAUGUAUAUCAAAAAAGGGCUUUCUACAUGUAGAAGGGAUCUUGU |  |  | 13.9 | 11.8
